Most compounds without a hit are left out; they make up all but 3.1% or so of the library.
HSF-1 act = increases HSF-1 driven luciferase reporter signal. hit rate 1.7% among 300,000. NIH3T3-HGL HSF-1 luciferase reporter, MG132, 8 h; 100% = twice DMSO control signal. activation, % at 9 µM;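 active means mean replicate activation of at least 50% with a set share of replicates each reaching 50%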;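 further: 0% = median of the neutral control wells and 100% = twice that signal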
HSP90 inh = blocks HSP90-mediated luciferase refolding in reticulocyte lysate | hit rate 0.91% among 290,000 | AID 1789 | inhibition, % at 5.6 µM | Rabbit reticulocyte lysate, luciferase refolding luminescence, 3 h;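 active means inhibition above the screen-wide mean plus 3 SD, computed separately per campaign, cut at about 16% in these data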;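 further: 0% = DMSO wells and 100% = 60 µM geldanamycin wells; inhibitors lower the luminescence because luciferase stays unfolded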
HSF1 inhib = HSF1 inhibition | NIH3T3-HGL HSE-luciferase, MG132-induced, luminescence 8 h; active compounds read low | activity change, negative = inhibition, % at 7.5 µM (by protocol) | hit rate 0.77% among 300,000;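 active means more than half of replicate wells show activity change below -50%, luminescence cut by over half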;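 further: luciferase reports HSF-1 transcriptional activity via heat shock element; 0% = median of DMSO wells and -100% = zero luminescence signal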
Hsp70 activator = switches on Hsp70 transcription. hit rate 0.04% among 200,000. HeLa Hsp70 promoter luciferase reporter, luminescence; scaled: vehicle 0, proteasome-inhibitor control 100%. activation, % at 10 µM. AID 1203;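 active means activation above the mean across all tested compounds plus 3 SD, cutoff set per campaign, cut at about 5.5% in these data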;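 further: 100% = MG132 at 30 µM as the positive control and 0% = DMSO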
HKDC1 inh = HKDC1 (human) hexokinase inhibition; AID 493160; Q2TB90; inhibition, % at 20 µM; recombinant HKDC1, G6PDH/diaphorase resazurin coupled fluorescence; hit rate 0.16% among 340,000;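 active means inhibition above about 35% when tested at 20 µM, limit read from the data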;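 further: plate controls were DMSO wells with enzyme for no effect and DMSO wells lacking enzyme for full effect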
Target sequence (Q2TB90 whole entry, looked up): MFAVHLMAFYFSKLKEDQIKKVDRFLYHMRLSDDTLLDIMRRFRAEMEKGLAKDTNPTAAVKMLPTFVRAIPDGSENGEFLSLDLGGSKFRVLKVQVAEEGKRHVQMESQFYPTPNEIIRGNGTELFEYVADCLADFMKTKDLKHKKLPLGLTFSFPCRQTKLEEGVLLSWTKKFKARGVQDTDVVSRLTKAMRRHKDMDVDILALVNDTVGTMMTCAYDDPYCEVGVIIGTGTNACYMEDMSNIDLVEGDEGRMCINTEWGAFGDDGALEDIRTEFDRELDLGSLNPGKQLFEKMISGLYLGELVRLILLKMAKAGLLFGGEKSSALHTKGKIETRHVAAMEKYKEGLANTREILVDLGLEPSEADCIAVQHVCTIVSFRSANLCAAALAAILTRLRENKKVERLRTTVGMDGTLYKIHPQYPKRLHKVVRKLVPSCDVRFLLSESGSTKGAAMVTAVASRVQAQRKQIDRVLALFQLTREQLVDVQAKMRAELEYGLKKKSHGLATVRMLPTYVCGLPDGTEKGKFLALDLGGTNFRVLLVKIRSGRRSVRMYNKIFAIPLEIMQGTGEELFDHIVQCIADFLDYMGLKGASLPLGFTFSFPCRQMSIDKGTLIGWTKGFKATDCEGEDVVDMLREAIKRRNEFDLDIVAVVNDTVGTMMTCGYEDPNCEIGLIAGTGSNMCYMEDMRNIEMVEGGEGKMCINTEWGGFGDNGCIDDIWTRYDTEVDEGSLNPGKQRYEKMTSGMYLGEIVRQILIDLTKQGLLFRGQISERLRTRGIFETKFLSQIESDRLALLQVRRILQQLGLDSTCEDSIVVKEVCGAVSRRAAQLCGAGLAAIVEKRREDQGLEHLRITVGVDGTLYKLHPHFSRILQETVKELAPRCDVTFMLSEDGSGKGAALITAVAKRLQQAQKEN
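Test system: HK5 enzyme. Quantity: 5 µg/mL HK5 final. Reagent: glucose and ATP substrates. Schedule: 90 min reaction incubation at room temperature, dark. Technique: resazurin-to-resorufin fluorescence via G6PDH and diaphorase coupling, 525/613 nm. Control set: DMSO wells with and without enzyme mix.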
TbHK1 inh = T. brucei hexokinase 1 inhibition; recombinant TbHK1, G6PDH-coupled NADH A340; AID 1430; hit rate 0.11% among 220,000; inhibition, % at 10 µM;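 active means inhibition of 50% or more in the single-dose primary screen; inactive means inhibition below 50%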
Numbers without * were called inactive; / = no result shown.

SMILES	HSF-1 act	HSP90 inh	HSF1 inhib	Hsp70 activator	HKDC1 inh	TbHK1 inh
Cc1ccc(CNC(=O)COc2ccc(C)nc2[N+](=O)[O-])cc1	-3.3	-1.3	-0.8	-0.5	-16.3	-2.2
Cc1nc(NC(=O)CSc2nnc(C3CC3)n2C)sc1C(=O)N(C)C	-14.5	1.5	-7.9	/	-3.0	/
CON(c1nc(Cl)nc(N(C)C)n1)S(=O)(=O)c1ccc(C)cc1	7.7	-2.4	2.6	/	-3.0	/
Cc1ccc(-c2nnn(CC(=O)N(Cc3cccs3)C(C(=O)NC3CCCC3)c3ccncc3)n2)cc1 (centres undefined)	-54.8	4.3	-55.2*	-0.4	-0.5	-5.7
CC1CCN(c2ccc(C=O)o2)CC1	57.9*	0.6	38.5	0.4	-12.4	-20.7
CCn1c(=O)cc(SCC(=O)N2CCN(c3ccccn3)CC2)c2ccccc21	29.6	1.1	7.0	0.0	4.0	-5.6
c1ccc(Cc2nc3ccccc3o2)cc1	-83.8	9.9	-80.6*	-0.3	12.1	-4.0
O=C(O)CSc1nc(-c2ccccc2)nc2c1oc1ccccc12	-74.4	0.7	-68.4*	0.0	2.3	40.0
O=C(Nc1nccs1)c1cccc(N2C(=O)c3cccc4c([N+](=O)[O-])ccc(c34)C2=O)c1	170.3*	1.0	148.1	-0.4	11.7	-7.9
CC(=O)OC[C@H]1O[C@@H](Oc2cc3ccc(=O)oc3cc2OC(C)=O)[C@H](OC(C)=O)[C@@H](OC(C)=O)[C@@H]1OC(C)=O	/	/	/	/	-5.2	/
CCCC1SCC(C)(C)NC1=O (centres undefined)	/	/	/	/	-9.9	/
CCOc1ccc(CNS(=O)(=O)c2cc(CN3C(=O)c4cccnc4C3=O)ccc2OC)cc1	-5.1	0.7	-1.0	/	-3.4	/
O=C(Nc1ccc(Cl)cc1)Nc1ccc(S(=O)(=O)Nc2ncccn2)cc1	4.6	2.1	-6.4	-0.2	-4.5	7.4
CCOC(=O)C1=C(CN2CCN(C(=O)c3ccco3)CC2)NC(=O)NC1c1ccc(OC)cc1 (centres undefined)	-91.4	1.5	-88.3*	/	-5.1	/
Nc1cc(N)nc(SCCOc2ccccc2F)n1	66.4*	4.5	43.1	-0.2	5.6	-0.2
CCOc1ccc(OCCC(=O)OCC(=O)N2CCN(S(=O)(=O)c3ccc(Cl)cc3)CC2)cc1	86.9*	5.3	61.6	/	2.3	/
N/C(Cc1ccc([N+](=O)[O-])cc1)=N\OC(=O)Cc1ccccc1	4.5	3.5	0.7	0.6	-5.1	4.5
Cn1c(CSc2nc3ccccc3s2)nc2ccccc21	76.2*	-0.1	60.0	0.5	1.9	6.3
CSc1ccccc1OCc1cc(C(=O)N(C)Cc2ccncn2)no1	16.8	0.8	28.2	/	-3.9	/
S=C(NCCN1CCOCC1)N1CCN(c2cccc(Cl)c2)CC1	-0.6	4.6	-2.7	/	-2.7	/
Cn1c(NC(=O)/C=C/c2ccc(Cl)c(Cl)c2)cc(=O)n(C)c1=O	55.5*	-3.0	44.3	-0.2	-11.7	-10.6
Cc1cccc(-n2ncc3c(NCc4cccs4)ncnc32)c1	21.1	-5.4	14.3	0.2	12.5	-1.7
CCN1CCN(Cc2ccc(NC(=O)Nc3ccc(OC)cc3)cc2)CC1	15.4	-3.5	-0.5	0.4	-2.9	2.4
Cc1nc2c3cc(Cl)ccc3n(CCN3CCCCC3)c2s1	59.7*	2.8	16.9	-0.3	-1.2	-0.2
O=S(=O)(Nc1nc2ccccc2nc1NCc1ccco1)c1ccc(Cl)cc1	0.2	1.9	2.7	0.0	11.6	1.7
SMILES	HSF-1 act	HSP90 inh	HSF1 inhib	Hsp70 activator	HKDC1 inh	TbHK1 inh
CCCCOc1ccc(C(=O)N/N=C/c2cn[nH]c2-c2ccc(OC)c(OC)c2)cc1	54.1*	0.5	17.3	-0.1	-2.6	-25.0
COc1ccc(-c2cn3c(C)c(C(=O)Nc4ccncc4)sc3n2)cc1	-18.3	11.6	-13.5	-0.3	-3.2	-28.3
O=C(CCCCCNC(=O)N1CCn2c1nc1ccccc12)NCc1ccccc1	25.1	0.2	9.5	/	-3.9	/
Cc1ccc(/C(N)=N/OC(=O)/C=C/c2ccccc2)cc1	35.3	-0.2	25.3	0.5	-2.2	7.3
CCCC(c1nnnn1CC(=O)OCC)N(Cc1cc2c(C)cc(C)cc2[nH]c1=O)C1CCCC1 (centres undefined)	92.3*	0.4	66.2	-0.2	6.3	-1.7
Cc1ccc(C=Nc2ccccc2C(=O)Nc2ccccc2)cc1	6.4	-3.0	0.1	-0.3	14.4	-1.6
Cc1nc2cc(NC(=O)c3ccc(Br)s3)ccc2s1	55.7*	0.2	33.9	/	-6.6	/
Oc1ccc(Cl)cc1-c1cc(-c2ccco2)[nH]n1	139.8*	-1.3	77.4	-0.1	10.4	0.3
COc1cc(OC)cc(C(=O)N(CCCN2C(=O)c3cccc4cccc(c34)C2=O)c2cccc(OC)c2)c1	59.4*	-0.9	37.0	-0.2	11.9	-5.3
COC(=O)Cc1ccc2sc(-c3ccccc3)nc2c1	61.5*	-2.8	29.8	0.1	-7.8	24.4
CC[C@@H](C)[C@H](NC(=O)Cc1c(C)c2cc3c(C)c(C)oc3c(C)c2oc1=O)C(=O)O	-75.7	1.0	-69.8*	/	1.6	/
Cc1nonc1NC(=O)CSc1nc(CCC2CCCC2)nc2ccccc12	8.0	4.7	9.9	/	-7.2	-6.4
O=[N+]([O-])c1ccccc1OCc1nc(-c2cccs2)no1	82.4*	-8.5	27.2	-0.1	1.3	-2.2
CN(C)CCCN(C(=O)c1ccc(S(=O)(=O)N2CCc3ccccc32)cc1)c1nc2ccc(Cl)cc2s1	-41.8	16.3*	-25.9	/	-10.7	/
O=C(c1ccc(F)cc1)c1ccc(N2CCCC2)cc1	26.0	1.0	12.4	0.4	6.2	-1.0
Cc1nc(/C(N)=N/OC(=O)Cc2ccccc2)no1	56.9*	-0.5	18.6	-0.4	-8.8	1.6
CC(NC(=O)/C=C/c1ccco1)c1nc2ccccc2n1Cc1cccc(Cl)c1 (centres undefined)	70.3*	5.5	37.7	-0.3	1.9	-5.0
N#Cc1ccccc1Sc1ccccc1C(=O)OCC(N)=O	3.2	-1.6	5.5	-0.2	-19.6	-14.4
COc1ccc(C(=O)CN2C(=O)c3ccccc3S2(=O)=O)cc1	-68.1	11.6	-64.8*	/	-1.7	2.3
CC(C)c1[nH]nc2c1C(c1ccco1)C(C#N)=C(N)O2 (centres undefined)	55.4*	-3.2	16.7	0.2	-8.3	-16.0
CC(=O)N1N=C(c2ccccc2)CC1c1ccccc1[N+](=O)[O-] (centres undefined)	109.4*	1.8	76.3	-0.1	-0.1	1.4
Cc1nn(CC(=O)N(C)C2(C#N)CCCCC2)c(C)c1[N+](=O)[O-]	/	/	/	/	1.8	/
O=C(CCC1CCCC1)N=C1SC2CS(=O)(=O)CC2N1c1ccccc1F (centres undefined)	64.3*	3.8	19.4	/	-4.8	/
O=C(CN1C(=O)S/C(=C\C=C\c2ccccc2)C1=O)Nc1ccc(O)cc1	58.8*	2.5	37.3	-0.1	-10.5	1.5
O=C(NCC12CC3CC(CC(C3)C1)C2)c1cc2n(n1)C(C(F)(F)F)CC(c1ccco1)N2 (centres undefined)	0.5	29.7*	4.4	-0.4	5.2	5.5
COc1ccc(CCNC(=O)c2sc3cc(C)ccc3c2Cl)cc1	2.7	-0.3	0.4	-0.1	-4.2	0.6
